Assay: Toxicity liver stage against HepG2, at 10uM
Assay type: cell-based
Parameters: test concentration 10 uM, cell line HepG2-A16-CD81EGFP
Details: human, HepG2-A16-CD81EGFP cells; read-out: INHIBITION
Procedure, shortened: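 Uninfected HepG2-A16-CD81EGFP cells, 3 × 10^3 per well, 1536-well, plated on prespotted compound at 10 μM final, parasite-free screening media added to match infected plates; puromycin 10 μM positive, DMSO 0.5% negative; run in parallel with 48 h PbLuc assay at 37 °C, 5% CO2; viability by CellTiter-Glo luminescence, normalized to controls.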

**Q.** With `COc1ccc(OC)c(Sc2ncccc2C(=O)NCCSC)c1` as the compound, how does the cytotoxicity at 10 µM read?
**A.** The cytotoxicity at 10 µM was 20.7%.

**Q.** For `CC(C)c1cc(C(=O)O)nc2[nH]c(=O)[nH]c(=O)c12`, which cytotoxicity at 10 µM is on record?
**A.** Its cytotoxicity at 10 µM is -3.25%.

**Q.** With `COc1cc(OC)cc(-c2noc(CC(N)c3ccccc3)n2)c1` (stereo not given) as the compound, how does the cytotoxicity at 10 µM read?
**A.** Its cytotoxicity at 10 µM is 4.47%.

**Q.** For `O=C(Cn1ncc2c(c1=O)CCCCC2)Nc1cccc2[nH]ccc12`, which cytotoxicity at 10 µM is on record?
**A.** The cytotoxicity at 10 µM was 0.417%.

**Q.** For `COC(=O)c1ccc(C(=O)NCC2(O)CCOCC2)cc1`, which cytotoxicity at 10 µM is on record?
**A.** Its cytotoxicity at 10 µM is -5.08%.

**Q.** Which cytotoxicity at 10 µM does the source give for `COCc1cnc2n1CCN(S(=O)(=O)c1c(C)nn(C)c1C)C2C` (stereo not given) here?
**A.** The cytotoxicity at 10 µM was 15.4%.

**Q.** With `Cc1ncnc2c1CCN(C(=O)Cc1cccc(F)c1)CC2` as the compound, how does the cytotoxicity at 10 µM read?
**A.** The cytotoxicity at 10 µM was -5.95%.

**Q.** For `CN(C)C(=O)c1nc2c(s1)CCCN2Cc1ccccc1`, which cytotoxicity at 10 µM is on record?
**A.** Its cytotoxicity at 10 µM is 7.58%.

**Q.** For `CC(C)NC(=O)c1nc2c(s1)CCCN2Cc1ccccc1`, which cytotoxicity at 10 µM is on record?
**A.** The cytotoxicity at 10 µM was 18.3%.

**Q.** With `CCOC(=O)C1CN(C(=O)C2CCOCC2)Cc2ncn(CC)c21` (stereo not given) as the compound, how does the cytotoxicity at 10 µM read?
**A.** The cytotoxicity at 10 µM was 5.65%.

**Q.** Which cytotoxicity at 10 µM does the source give for `C[C@H]1C[C@@H]2CCN(CC3CCOCC3)C[C@H]2O1` here?
**A.** Its cytotoxicity at 10 µM is 10.3%.

**Q.** Which cytotoxicity at 10 µM does the source give for `CCOCC1CN(Cc2ccsc2)Cc2cnn(C)c21` (stereo not given) here?
**A.** Its cytotoxicity at 10 µM is 7.72%.

**Q.** With `COc1ncccc1CN1C[C@H](C(=O)N2CCCO2)[C@@H]2CCO[C@@H]2C1` as the compound, how does the cytotoxicity at 10 µM read?
**A.** The cytotoxicity at 10 µM was 11.2%.

**Q.** For `O=C(O)c1ccc2[nH]cc(CN3CCCC3)c2c1`, which cytotoxicity at 10 µM is on record?
**A.** Its cytotoxicity at 10 µM is -2.66%.

**Q.** Which cytotoxicity at 10 µM does the source give for `O=C1COc2ccc(S(=O)(=O)NCC3CCCO3)c3c2N1CCC3` (stereo not given) here?
**A.** The cytotoxicity at 10 µM was -4.2%.

**Q.** For `CCS(=O)(=O)N1Cc2nccn2CC(COc2cccnc2)C1` (stereo not given), which cytotoxicity at 10 µM is on record?
**A.** The cytotoxicity at 10 µM was -2.34%.

**Q.** For `CN1CCCC(c2ccnc(C(=O)NCC3CC3)c2)C1` (stereo not given), which cytotoxicity at 10 µM is on record?
**A.** Its cytotoxicity at 10 µM is 3.89%.

**Q.** Which cytotoxicity at 10 µM does the source give for `CC(=O)N1CCCN(c2cc(C3CN(C)CCO3)nc(C)n2)CC1` (stereo not given) here?
**A.** The cytotoxicity at 10 µM was 7.47%.

**Q.** For `CNc1nc2ncc(Cl)cc2cc1C#N`, which cytotoxicity at 10 µM is on record?
**A.** The cytotoxicity at 10 µM was 5.05%.

**Q.** With `Cc1cc(C)c2ncc(C#N)c(N3CCS(=O)(=O)CC3)c2c1` as the compound, how does the cytotoxicity at 10 µM read?
**A.** Its cytotoxicity at 10 µM is -8.17%.

**Q.** Which cytotoxicity at 10 µM does the source give for `Cc1cc(C)c(CNC(=O)C(C)Oc2cccc(C#N)c2)c(=O)[nH]1` (stereo not given) here?
**A.** The cytotoxicity at 10 µM was 7.42%.

**Q.** For `Cc1nc(C)n(CC2CCCCN2CCCC#N)n1` (stereo not given), which cytotoxicity at 10 µM is on record?
**A.** The cytotoxicity at 10 µM was 6.73%.

**Q.** With `Cc1cc(C)n(CC2CCCCN2CCCS(=O)(=O)N(C)C)n1` (stereo not given) as the compound, how does the cytotoxicity at 10 µM read?
**A.** The cytotoxicity at 10 µM was 2.32%.

**Q.** With `O=C(NCCCF)N1CCC(n2ccc(C(F)(F)F)n2)CC1` as the compound, how does the cytotoxicity at 10 µM read?
**A.** The cytotoxicity at 10 µM was -5.29%.

**Q.** Which cytotoxicity at 10 µM does the source give for `O=C(Nc1nccs1)NC1CCOc2ccccc21` (stereo not given) here?
**A.** Its cytotoxicity at 10 µM is 6.78%.

**Q.** Which cytotoxicity at 10 µM does the source give for `CS(=O)(=O)c1ccc(OCCNCc2c(F)cccc2F)cc1` here?
**A.** The cytotoxicity at 10 µM was -7.12%.

**Q.** Which cytotoxicity at 10 µM does the source give for `CC(=O)c1ccc(NC(=O)C(NC(=O)Nc2ccccc2)C(C)C)cc1` (stereo not given) here?
**A.** The cytotoxicity at 10 µM was -0.719%.

**Q.** For `COc1cc(F)c(NC(=O)N(C)CCNC(=O)N(C)C)cc1F`, which cytotoxicity at 10 µM is on record?
**A.** The cytotoxicity at 10 µM was 17.6%.

**Q.** Which cytotoxicity at 10 µM does the source give for `Cc1nc(CN(C)c2nc3c(cnn3C(C)(C)C)c(=O)[nH]2)cs1` here?
**A.** Its cytotoxicity at 10 µM is -5.53%.

**Q.** Which cytotoxicity at 10 µM does the source give for `Cc1n[nH]c(C)c1C1CCCN1C(=O)c1coc(Br)c1` (stereo not given) here?
**A.** Its cytotoxicity at 10 µM is 4.23%.

**Q.** For `CSCC(CCO)NC(=O)c1cccc(Cl)c1F` (stereo not given), which cytotoxicity at 10 µM is on record?
**A.** The cytotoxicity at 10 µM was 19%.

**Q.** Which cytotoxicity at 10 µM does the source give for `Cc1noc2ncc(S(=O)(=O)N3CCCC(C)(C)CC3)cc12` here?
**A.** The cytotoxicity at 10 µM was 8.88%.

**Q.** Which cytotoxicity at 10 µM does the source give for `COc1ccc(Cl)cc1NC(=O)CNc1ccn(CC(N)=O)n1` here?
**A.** The cytotoxicity at 10 µM was 13.6%.

**Q.** For `[O-][S+](CCN1CCc2[nH]nc(C(F)(F)F)c2C1)c1ccccc1` (stereo not given), which cytotoxicity at 10 µM is on record?
**A.** Its cytotoxicity at 10 µM is -9.92%.

**Q.** With `Cn1c(C(=O)NS(C)(=O)=O)ccc1-c1ccccc1` as the compound, how does the cytotoxicity at 10 µM read?
**A.** Its cytotoxicity at 10 µM is -6.85%.

**Q.** Which cytotoxicity at 10 µM does the source give for `c1ccc(CSc2nnc(C3CC3)s2)nc1` here?
**A.** The cytotoxicity at 10 µM was 0.873%.

**Q.** With `Cc1cccc(C)c1NCc1noc(C2CC2)n1` as the compound, how does the cytotoxicity at 10 µM read?
**A.** Its cytotoxicity at 10 µM is -5.06%.

**Q.** With `Cc1nnc(CN(Cc2ccc(Cl)c(Cl)c2)C2CC2)o1` as the compound, how does the cytotoxicity at 10 µM read?
**A.** The cytotoxicity at 10 µM was 4.85%.

**Q.** With `CS(=O)(=O)Cc1nc(CN2CCCc3sccc3C2)cs1` as the compound, how does the cytotoxicity at 10 µM read?
**A.** The cytotoxicity at 10 µM was 7.28%.

**Q.** With `CN(Cc1ccc(Cl)c(F)c1)C(=O)c1ccncc1F` as the compound, how does the cytotoxicity at 10 µM read?
**A.** The cytotoxicity at 10 µM was 3.31%.

**Q.** Which cytotoxicity at 10 µM does the source give for `COCCn1nc(C(=O)N(C)Cc2cnn(C)c2)ccc1=O` here?
**A.** The cytotoxicity at 10 µM was -2.44%.

**Q.** Which cytotoxicity at 10 µM does the source give for `Cn1c(CN2CCN(CC3CC3)CC2)nnc1C1CCC1` here?
**A.** The cytotoxicity at 10 µM was -26.7%.

**Q.** With `CC(c1cccc(-c2nccn2CCc2ccccn2)c1)N(C)C` (stereo not given) as the compound, how does the cytotoxicity at 10 µM read?
**A.** Its cytotoxicity at 10 µM is 7.62%.

**Q.** For `CCC[C@@H]1CN(Cc2ccc(N(C)C)nc2)C[C@H]1N(C)C`, which cytotoxicity at 10 µM is on record?
**A.** Its cytotoxicity at 10 µM is -15.1%.

**Q.** Which cytotoxicity at 10 µM does the source give for `Cc1nn(C)c(C)c1CN(C)C(=O)C1COc2ccccc2C1` (stereo not given) here?
**A.** Its cytotoxicity at 10 µM is -3.35%.

**Q.** For `NC(=O)c1ccc(-n2ccnc2C2CC2)cc1N1CCCC1`, which cytotoxicity at 10 µM is on record?
**A.** Its cytotoxicity at 10 µM is -3.82%.

**Q.** With `CC(C1CCN(Cc2ccc(N(C)C)nc2)CC1)N1CCOCC1` (stereo not given) as the compound, how does the cytotoxicity at 10 µM read?
**A.** Its cytotoxicity at 10 µM is 6.06%.

**Q.** With `Cc1ccc(C)c(OCCNC(=O)C2CCOC2)c1` (stereo not given) as the compound, how does the cytotoxicity at 10 µM read?
**A.** Its cytotoxicity at 10 µM is -2.73%.

**Q.** With `COc1ccc2cc(CN(C)CCc3cn[nH]c3)c(=O)[nH]c2c1` as the compound, how does the cytotoxicity at 10 µM read?
**A.** The cytotoxicity at 10 µM was 0.363%.

**Q.** Which cytotoxicity at 10 µM does the source give for `CC(O)c1cccc(-n2c(CCC(=O)O)nc3ccccc32)c1` (stereo not given) here?
**A.** Its cytotoxicity at 10 µM is 2.16%.

**Q.** With `CCN(C)C[C@@H]1CN(S(=O)(=O)c2cccc(C#N)c2)C[C@@H]1CO` as the compound, how does the cytotoxicity at 10 µM read?
**A.** The cytotoxicity at 10 µM was 5.45%.

**Q.** Which cytotoxicity at 10 µM does the source give for `c1cnc(N2CCC(c3nccn3CC3CC3)CC2)nc1` here?
**A.** The cytotoxicity at 10 µM was -7.28%.

**Q.** Which cytotoxicity at 10 µM does the source give for `FC(F)(F)c1ccc(-c2noc3c2CN(CC2CCCO2)CC3)cc1` (stereo not given) here?
**A.** Its cytotoxicity at 10 µM is 1.99%.

**Q.** Which cytotoxicity at 10 µM does the source give for `CCCC1(C(=O)O)CCCN(C(=O)c2cc(Cl)ccc2F)C1` (stereo not given) here?
**A.** The cytotoxicity at 10 µM was 0.515%.

**Q.** Which cytotoxicity at 10 µM does the source give for `Cc1cc(C)n(C2CCN(c3ncnc4c3CCC4)C2)n1` (stereo not given) here?
**A.** Its cytotoxicity at 10 µM is 23.6%.
